TCR-CD3 inh – blocks the human TCR-CD3 interaction. TAMRA-labeled TCR probe fluorescence, biochemical. inhibition, % at 9.4 µM. 0.37% of 360,000 active. AID 651800; in the data active = inhibition above about 19%;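 note: recombinant mutant TCR 2C K166C tagged with TAMRA read by polarization; 0% = receptor in buffer alone and 100% = receptor with positive control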
SIAE inh – blocks human sialic acid acetylesterase; Q9HAT2; 0.69% of 370,000 active; inhibition, % at 9.66 µM; SIAE FP-Rh probe binding, fluorescence polarization;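 active = inhibition above a cutoff: mean of compounds within the control limits plus 3 SD of those, cut at about 17% in these data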;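 note: 0% = plate median of compound wells and 100% = probe without SIAE protein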
HTRA1 inhibitor – inhibitors of human serine peptidase HTRA1; recombinant HTRA1, FP-rhodamine activity-based probe, fluorescence polarization; inhibition, % at 5.96 µM; 0.5% of 340,000 active; AID 504803; in the data active = inhibition above about 36%;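 note: 0% = enzyme with DMSO and 100% = wells lacking enzyme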
ABHD4 inh – inhibits mouse alpha/beta hydrolase domain 4. purified mABHD4, FP-Rh probe fluorescence polarization. inhibition, % at 8.92 µM. 0.54% of 370,000 active;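 active = inhibition exceeding the mean over every tested compound plus 3 SD, cut at about 30% in these data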;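 note: 0% = plate median of compound wells and 100% = S159A mutant with DMSO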
Target sequence (Q8VD66 whole entry, looked up, the tested form may be a part): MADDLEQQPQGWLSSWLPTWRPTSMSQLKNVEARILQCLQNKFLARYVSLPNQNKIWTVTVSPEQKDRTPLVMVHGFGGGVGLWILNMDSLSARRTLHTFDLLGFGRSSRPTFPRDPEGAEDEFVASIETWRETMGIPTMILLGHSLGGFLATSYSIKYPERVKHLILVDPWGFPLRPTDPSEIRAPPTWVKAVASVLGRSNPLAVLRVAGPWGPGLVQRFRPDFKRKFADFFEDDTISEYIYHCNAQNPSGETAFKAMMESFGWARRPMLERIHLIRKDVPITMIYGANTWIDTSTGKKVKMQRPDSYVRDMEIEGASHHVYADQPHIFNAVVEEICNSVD
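Test system: mABHD4 protein; Read-out basis: % inhibition; Incubation: 45 min + 60 min at 25 °C; Repeats: single replicate; Technique: fluorescence polarization with parallel and perpendicular emission, 525/598 nm; Compound: 8.92 µM, single dose; Benchmarks: full inhibition S159A mutant plus DMSO, zero as sample-well median.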
PRMT1 inh – inhibitors of human PRMT1; Q99873; recombinant PRMT1, activity-based probe fluorescence polarization; inhibition, % at 2.79 µM; 1.3% of 370,000 active;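 active = inhibition above about 21% made by adding two undisclosed values, limit read from the data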
ABHD4 confirm – confirmation of mouse ABHD4 inhibitors | shares compounds with ABHD4 inh | purified mABHD4, FP-Rh probe fluorescence polarization | inhibition, % at 8.92 µM | 55% of 1,800 active;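 active = mean inhibition across replicates above the hit cutoff set in the primary screen, cut at about 30% in these data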;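 note: 0% = wild-type ABHD4 with DMSO and 100% = catalytically dead S159A mutant with DMSO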
SIAE confirm – human SIAE inhibition, confirmation | inhibition, % at 9.66 µM | 13% of 2,300 active | SIAE FP-Rh activity-based probe, fluorescence polarization | shares compounds with SIAE inh;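 active = mean inhibition of the replicates above the hit cutoff set in the primary screen, cut at about 17% in these data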;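 note: 0% = SIAE with DMSO and probe and 100% = probe without SIAE; inhibitors lower polarization as more probe stays unbound to SIAE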
The depositor's hits bear a star; . = not tested or not shown; ! = not confirmed by another sample. A selection: hits, their analogues and other compounds. The true share with any hit is near 2.7%.

SMILES	TCR-CD3 inh	SIAE inh	HTRA1 inhibitor	ABHD4 inh	PRMT1 inh	ABHD4 confirm	SIAE confirm
CCc1ccc(Nc2ccc(C(=O)O)cc2[N+](=O)[O-])cc1	7	2	0	55*	1	69*	.
Clc1ccc2c(N/N=C/c3cccc(Br)c3)ccnc2c1	4	27*	-12	32*	-2	31*	35*
COc1ccc(S[C@]2(C(=O)N(C)C)CC(=O)N(c3ccc(C#N)cc3)[C@@H]2c2ccc(OC)cc2)cc1	.	-3	.	-6	4	.	.
COc1ccccc1CNc1nc(NCc2ccc(C(C)C)cc2)c2sccc2n1	3	10	.	36*	-2	34*	.
CC(C)CC(=O)N1CC=CC[C@@H](c2ccc(Cl)cc2)N(Cc2ccc(Cl)cc2)C(=O)[C@@H]1Cc1ccccc1	-3	-10	-27	-4	-2	.	.
Cc1[nH]c2ccccc2c1N=Nc1ccccc1C(=O)O	2	34*	31	56*	9	69*	10
COC(=O)c1ccc(=O)c2nc3/c(=C/O)c(O)cc(=O)c3[nH]c12	140*	47*	61*	57*	29*	59*	28*
O=C(NNC(=S)NC1CCCCC1)c1sc2ccccc2c1Cl	6	12	9	31*	-1	22	.
Cc1cc(C(=O)CN2C(=O)C(=O)N(CC(C)C)C2=O)c(C)n1C1CC1	3	-1	-10	0	1	.	.
Cc1c(/C=N/Nc2nc3ccccc3[nH]2)c2ccccc2n1C	-8	40*	34	41*	-2	70*	20*
O=C(O)Cc1c[nH]c2cccc(O)c12	13	23*	9	53*	32*	23	12
CC(=O)Oc1ccc2c(=O)c(Oc3ccccc3)coc2c1OC(C)=O	10	20*	28	37*	2	15	3
CC[C@H]1C(=O)[C@@H](Cc2ccccc2)[C@@H]2CCN3C(=O)CCC[C@H]1[C@H]23	-5	2	7	13	-2	.	.
CC(C)CNc1ncnc2c1ncn2[C@H]1CN(Cc2ccco2)C[C@@H](CO)O1	9	3	.	0	-1	.	.
COc1cc(C(=O)Nc2c(C(=O)O)[nH]c3ccccc23)cc(OC)c1OC	-2	0	1	3	2	.	.
O=[N+]([O-])c1cc(/C=N/n2c(-c3cccnc3)n[nH]c2=S)ccc1Cl	-1	-5	-2	5	17	.	.
O=C(N/N=C/c1c(O)n(Cc2ccccc2)c(=O)c2ccccc12)c1cccnc1	3	26*	23	62*	-3	73*	12
COc1ccc(N2C(=O)CC(Nc3ccc(N4CCOCC4)cc3)C2=O)c(OC)c1 (stereo not given)	10	30*	22	49*	14	14	.
O=C1c2ccccc2C(Nc2ccc3c(c2)OCO3)N1Cc1ccc2c(c1)OCO2 (stereo not given)	1	8	8	15	15	.	.
Cc1ccc(C)c(S(=O)(=O)/N=C2\C=C(NS(=O)(=O)c3ccccc3)C(=O)c3ccccc32)c1	-7	-4	13	46*	6	58*	.
CN1C2=N[C@@H](c3ccc4c(c3)OCO4)CC(=O)N2/C(=C\c2ccccc2)[C@@H]1c1ccccc1	.	7	.	-5	1	.	.
O=C1C(=C(c2ccccc2)N2CCOCC2)Cc2ccccc21	2	-5	-4	-3	6	.	.
Cc1cc(C)cc(NC(=O)CSc2nnc(CNC(=O)c3ccco3)n2C)c1	-1	5	12	5	1	.	.
Cc1nn(-c2ccccc2)c(C)c1/C=N/Nc1nc2ccccc2[nH]1	-5	24*	19	42*	3	56*	37*
CCCN(CCC)CC(O)Cn1cc(/C=C/C(=O)c2cccs2)c2ccccc21 (stereo not given)	1	7	-16	7	-8	.	.
SMILES	TCR-CD3 inh	SIAE inh	HTRA1 inhibitor	ABHD4 inh	PRMT1 inh	ABHD4 confirm	SIAE confirm
O=C(NC1CCN(Cc2ccccc2)C1)c1cccc(S(=O)(=O)N2CCOCC2)c1 (stereo not given)	1	2	-1	2	-7	.	.
C[C@@H]1CN([C@@H](C)CO)C(=O)c2cc(NC(=O)Nc3ccc4c(c3)OCO4)ccc2O[C@H]1CN(C)S(=O)(=O)c1ccc(F)cc1	-9	15	-4	5	3	.	.
C[C@@H]1CCCCO[C@@H](CN(C)S(=O)(=O)c2cn(C)cn2)[C@@H](C)CN([C@H](C)CO)C(=O)c2cc(N(C)C)ccc2O1	4	1	0	-2	-4	.	.
COc1cccc(-n2sc3c(c2=S)-c2cc(OC)ccc2NC3(C)C)c1	1	5	16	-2	-1	.	.
CCc1nnc(NC(=O)CSc2nc3ccc(OC)cc3[nH]2)s1	-4	-1	-3	-3	-2	.	.
Cc1ccc(-c2c(C(=O)NCC(C)C)oc(=O)c3ccccc23)cc1	.	4	.	1	2	.	.
O=C(O)c1cccc(N/N=C/C2=C(Cl)c3cc(Cl)ccc3SC2)c1	3	21*	-18	30*	15	87*	31*
Cc1ccc(S(=O)(=O)NNC(=O)C(=O)NNc2ccccn2)cc1	-3	-3	5	42*	-1	35*	.
Nc1c(Br)cc2c([nH]c(=O)c3ccccc32)c1Br	-8	8	20	42*	4	37*	.
COc1ccc(Cn2c(O)c(/C=N/NC(=O)c3cccnc3)c3ccccc3c2=O)cc1	0	29*	10	31*	-8	45*	7
CCCCCCCN(c1ccccc1)[C@@H]1C[C@H]2CCCC(=O)N3CC[C@@H](C1)[C@@H]23	-4	5	-14	31*	1	53*	.
CCCCNc1c(-c2ccc(OC)c(SC(C)CC)c2)nc2cc(C)ccn12 (stereo not given)	-6	18*!	9	44*	5	65*	10
Cc1ccc(OCc2nnc(SCC(=O)Nc3ccc(S(=O)(=O)Nc4cc(C)nc(C)n4)cc3)n2Cc2ccco2)cc1	.	-2	.	-1	2	.	.
CCOc1ccc2nc(SC3CC(=O)N(c4ccccc4)C3=O)sc2c1 (stereo not given)	.	.	-4	.	.	.	.
Cc1cc(N/N=C/c2cccc(Cl)c2)nc(NCc2ccccc2)n1	-5	8	-35	40*	0	60*	.
COc1ccc2c(c1OC)C(=O)OC2C1c2c(cc3c(c2OC)OCO3)CCN1C (stereo not given)	-7	1	3	1	-3	.	.
Cc1ccc(S(=O)(=O)N2CCC(C(=O)O)CC2)cc1C(=O)O	-4	1	-2	1	2	.	.
O=C1NC[C@H](CCCCN2CCN(Cc3ccccc3)C(=O)C2=O)N(CCC2CCCCC2)C1=O	0	3	.	2	-2	.	.
O=C(CN1CCN(c2ccc(O)cc2)CC1)Nc1ccccc1C(=O)NCCc1ccccc1	-6	10	27	32*	18	21	.
COc1ccc(NC(=S)Nc2ccc(N)c([N+](=O)[O-])c2)cc1	-2	2	36	34*	11	8	.
Cc1c(C(=O)NN2CCCCC2)nn(-c2ccc(Cl)cc2Cl)c1-c1ccc(Cl)cc1	.	-3	.	-10	1	.	.
